For seven compounds, logP, EC50 and Activity results are on record in ChEMBL document CHEMBL2069261, “Click-based synthesis of triazolobithiazole ΔF508-CFTR correctors for cystic fibrosis” (Bioorg Med Chem, 2012).

Calls of active or inactive are those of the source. The calls are words filed in the database; no cut-off is given here.

Data set [1] is described as follows: Lipophilicity, log P of the compound. The settings on record: octanol/water. The class given is physicochemical. The procedure, abridged: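 LogP was estimated from HPLC retention times. The capacity factor was calculated and correlated to logP values.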
The target of data set [2] is Cystic fibrosis transmembrane conductance regulator (Homo sapiens, UniProt P13569, F508DEL). Kind of data set: (§1) Corrector activity at human CFTR deltaF508 mutant expressed in FRT cells stimulated forskolin and potentiator genistein with assessed as iodide influx incubated for 24 hrs. The data set is classed as cell-based. The procedure, abridged: (§2)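 Epithelial cells co-expressing ΔF508-CFTR and a fluorescent halide sensor were treated with compound for 24 h across a dose range. They were then stimulated with forskolin (cAMP agonist) plus genistein (potentiator), and I⁻ influx was read from the sensor. Vmax and EC50 were taken from the dose-response curves. n=4, with S.E. reported.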

Data set [3] relates to Cystic fibrosis transmembrane conductance regulator (Homo sapiens), P13569 [F508del]. Described as §1. The data set is classed as cell-based. The procedure, abridged: as §2
Chain of Cystic fibrosis transmembrane conductance regulator (Homo sapiens), P13569 [F508del] (P13569 as listed by the source): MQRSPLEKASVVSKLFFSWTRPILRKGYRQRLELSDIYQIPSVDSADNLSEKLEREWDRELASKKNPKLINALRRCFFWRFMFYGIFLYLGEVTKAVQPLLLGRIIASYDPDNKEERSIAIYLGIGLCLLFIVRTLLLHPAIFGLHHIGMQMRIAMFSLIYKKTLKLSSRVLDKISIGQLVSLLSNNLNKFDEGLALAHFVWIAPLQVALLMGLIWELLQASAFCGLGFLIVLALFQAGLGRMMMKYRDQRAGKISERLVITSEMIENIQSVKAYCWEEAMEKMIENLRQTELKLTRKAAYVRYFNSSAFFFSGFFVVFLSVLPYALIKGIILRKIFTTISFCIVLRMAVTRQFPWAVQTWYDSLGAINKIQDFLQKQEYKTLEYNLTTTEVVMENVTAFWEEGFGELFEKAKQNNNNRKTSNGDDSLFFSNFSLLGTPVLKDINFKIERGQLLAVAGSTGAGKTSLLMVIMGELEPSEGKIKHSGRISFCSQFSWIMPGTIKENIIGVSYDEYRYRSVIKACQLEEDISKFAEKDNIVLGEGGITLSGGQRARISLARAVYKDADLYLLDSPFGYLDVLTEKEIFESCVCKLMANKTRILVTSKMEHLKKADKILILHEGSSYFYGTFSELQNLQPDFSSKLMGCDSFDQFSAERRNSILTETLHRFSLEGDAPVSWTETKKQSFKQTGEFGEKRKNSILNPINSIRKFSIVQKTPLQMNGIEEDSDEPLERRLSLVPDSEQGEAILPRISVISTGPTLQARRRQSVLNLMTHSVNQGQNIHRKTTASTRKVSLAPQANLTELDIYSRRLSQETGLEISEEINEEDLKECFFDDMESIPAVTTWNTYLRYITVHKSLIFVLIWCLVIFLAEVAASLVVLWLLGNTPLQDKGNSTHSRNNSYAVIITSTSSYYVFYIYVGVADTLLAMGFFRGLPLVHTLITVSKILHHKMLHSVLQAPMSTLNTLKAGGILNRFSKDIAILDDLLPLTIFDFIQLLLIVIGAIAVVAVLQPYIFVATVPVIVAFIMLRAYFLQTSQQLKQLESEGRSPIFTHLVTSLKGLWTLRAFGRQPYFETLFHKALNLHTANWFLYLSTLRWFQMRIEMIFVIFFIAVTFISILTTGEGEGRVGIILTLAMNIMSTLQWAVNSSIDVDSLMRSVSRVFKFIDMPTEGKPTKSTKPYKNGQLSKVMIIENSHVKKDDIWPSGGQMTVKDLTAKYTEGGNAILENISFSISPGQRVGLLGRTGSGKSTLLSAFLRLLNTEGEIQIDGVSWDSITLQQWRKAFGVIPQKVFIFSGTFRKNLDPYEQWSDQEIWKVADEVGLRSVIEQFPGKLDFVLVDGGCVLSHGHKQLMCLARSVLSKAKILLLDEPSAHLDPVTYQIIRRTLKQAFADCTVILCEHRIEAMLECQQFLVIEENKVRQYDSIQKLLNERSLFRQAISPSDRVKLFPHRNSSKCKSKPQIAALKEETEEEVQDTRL

Chain of Cystic fibrosis transmembrane conductance regulator (P13569 as listed by the source): as above

On to `COc1ccc(Cl)cc1Nc1nc(-c2sc(NC(=O)C(C)(C)C)nc2C)c(-n2cc(C(=O)O)nn2)s1`, for which the lipophilicity (logP) (as a rule, the decadic logarithm of the partition coefficient of the neutral form, usually between octanol and water) in data set [1] (read-out: logP) came to 4.8.

Turning to `COc1ccc(Cl)cc1Nc1nc(-c2sc(NC(=O)C(C)(C)C)nc2C)c(-n2cc(-c3ccccc3)nn2)s1`, the EC50 (as a rule, the concentration that produces a half-maximal response) in data set [2] was found to be 140 nM.

`CNc1nc(-c2sc(NC(=O)C(C)(C)C)nc2C)c(-n2cc(-c3ccccc3)nn2)s1`: in data set [2], the 50% effective concentration (EC50) turned out to be 4900 nM.

On to `Cc1nc(NC(=O)C(C)(C)C)sc1-c1nc(N)sc1-n1cc(-c2ccccc2)nn1`, for which the EC50 in data set [2] was 1500 nM.

Turning to `COc1ccc(Cl)cc1Nc1nc(-c2sc(NC(=O)C(C)(C)C)nc2C)c(-n2cc(CO)nn2)s1`, the logP in data set [1] (read-out: logP) was found to be 4.8. Further, the concentration giving a half-maximal response (EC50) in data set [2] stood at 1600 nM.

In data set [1], `COc1ccc(Cl)cc1Nc1nc(-c2sc(NC(=O)c3ccccc3)nc2C)cs1` had a log partition coefficient (logP) of 5.96. Also, in data set [3], the result was Active.

Regarding `COC(=O)c1cn(-c2sc(Nc3cc(Cl)ccc3OC)nc2-c2sc(NC(=O)C(C)(C)C)nc2C)nn1`, the lipophilicity (logP) in data set [1] (read-out: logP) stood at 4.8. For the same compound, in data set [2], the EC50 was 4600 nM.
